Compounds with a hit are over-represented: about 3.5% of the library has one in this group of screens.
RGS4 inh – human RGS4 inhibition. 310,000 tested, 0.45% active. HEK293 M3R/RGS4 inducible, Fluo-4 calcium flux; active compounds read high; triggered by carbachol at its EC20. B-score at 10 µM;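 active = B-score, a plate-corrected calcium signal, over three deviations above library mean, with baseline fluorescence within five deviations of library mean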;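 note: RGS4 expression induced by doxycycline in cells with stable M3 receptor; B-score is computed from the integrated fluorescence ratio over baseline after carbachol; higher B-score means a larger calcium signal and so more RGS4 inhibition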
Target sequence (P49798 whole entry, looked up): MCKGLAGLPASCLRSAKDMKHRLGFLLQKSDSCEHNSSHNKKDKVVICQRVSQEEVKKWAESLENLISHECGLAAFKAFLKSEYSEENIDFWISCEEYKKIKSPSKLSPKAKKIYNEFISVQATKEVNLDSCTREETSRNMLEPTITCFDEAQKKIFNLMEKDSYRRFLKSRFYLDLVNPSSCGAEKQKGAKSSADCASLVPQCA
MrgX1 antagonist – antagonists of human MrgX1 receptor | Q96LB2 | MRGX1-HEK293 calcium flux, Fluo-4, BAM8-22 antagonism; active compounds read low | 310,000 tested, 1.3% active | B-score at 10 µM;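 active = calcium-response B-score plate-corrected more than 3 library SD below zero, starting fluorescence within 5 deviations, no agonist response on first addition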;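 note: peak minus trough fluorescence over baseline after final BAM8-22 challenge near maximal dose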
Target sequence (Q96LB2 whole entry, looked up): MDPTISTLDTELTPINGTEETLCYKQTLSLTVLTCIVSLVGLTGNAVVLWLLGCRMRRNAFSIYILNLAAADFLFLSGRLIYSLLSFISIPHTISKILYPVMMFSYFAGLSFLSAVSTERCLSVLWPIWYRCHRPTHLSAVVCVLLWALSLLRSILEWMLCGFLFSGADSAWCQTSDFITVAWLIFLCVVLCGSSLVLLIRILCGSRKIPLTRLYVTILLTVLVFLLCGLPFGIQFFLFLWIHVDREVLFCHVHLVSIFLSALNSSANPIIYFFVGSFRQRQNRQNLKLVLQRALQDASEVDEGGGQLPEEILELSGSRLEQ
RGS4 act – RGS4 potentiation or activation; B-score at 10 µM; AID 463111; 310,000 tested, 0.92% active; HEK293 M3R/inducible RGS4, carbachol calcium flux Fluo4; active compounds read low;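 active = B-score of the integrated calcium signal more than 4 SD below the library mean, with starting fluorescence not abnormally high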;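 note: negative B-score means reduced calcium response which marks RGS4 activation or potentiation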
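Reagent: ECmax carbachol challenge; Test system: M3R-expressing HEK293 line, RGS4 induced by doxycycline; Schedule: overnight RGS4 induction, 30 min dye load 37 °C, 20 min compound RT; Detection: calcium dye Fluo4 fluorescence; Read-out: Agonist-evoked peak-minus-minimum fluorescence over baseline, integrated ratio, B score.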
MrgX1 agonist – activates human MrgX1 receptor signaling | Q96LB2 | MrgX1-HEK293 cells, Fluo-4 calcium fluorescence, agonist mode; active compounds read high | B-score at 10 µM | 310,000 tested, 0.44% active;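 active = calcium response B-score plate-corrected fluorescence ratio at least 3 library SD, with starting fluorescence B-score inside 5 SD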
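System: HEK293 cells stably expressing human MrgX1 receptor; Dosing: test compound in the initial addition of three; Schedule: overnight plating, then 30 min 37 °C plus 30 min room-temperature dye loading; Detection: kinetic calcium dye fluorescence, Fluo-4 NW; Controls: per-plate positive and negative controls for Z′ factor.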
MrgX1 allo act – allosterically activates human MrgX1 receptor signaling | MrgX1-HEK293, Fluo-4 calcium flux, FDSS; active compounds read high | B-score at 10 µM | 310,000 tested, 0.63% active | AID 588675;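 active = plate-corrected calcium response at least 3 library SD above typical, normal starting fluorescence, not activating the receptor alone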;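 note: compound read alongside a low EC10 to EC30 dose of BAM8-22 agonist; peak minus trough fluorescence over baseline measured at the second addition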
MrgX1 ag confirm – confirmation of human MrgX1 receptor agonists. shares compounds with MrgX1 agonist. MrgX1-HEK293, Fluo-4 calcium fluorescence, FDSS. activation, % at 10 µM. 600 tested, 78% active;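 active = calcium signal rise, corrected for plate position, at least 3 library SD high, with starting brightness within 5 such deviations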
HEK293 Ca flux – activity in parental HEK293 cells lacking MrgX1; AID 624111; Fluo-4 calcium fluorescence, FDSS; 4,000 tested, 2% active; fluorescence ratio F(max-min)/F0 at 10 µM; shares compounds with MrgX1 antagonist;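 active = duplicate-averaged calcium fluorescence ratio at least three times the standard deviation of buffer wells, a nonspecific response in parental cells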
HEK293 Ca counter – counter-screen for MrgX1 allosteric activators: effect in parental HEK293 cells; shares compounds with MrgX1 antagonist; parental HEK293 calcium flux, Fluo-4 fluorescence ratio; active compounds read high; fluorescence ratio F(max-min)/F0 at 10 µM; 4,000 tested, 0.4% active; AID 624114;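 active = calcium fluorescence ratio, averaged over duplicates, at least 3 SD of the buffer-well ratio, meaning a nonspecific response in receptor-free cells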;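 note: untransfected parental HEK293 lacking MrgX1 used as counterscreen for MrgX1 allosteric activators; fluorescence change taken during the second addition on a kinetic imager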
HEK293 Ca cntr2 – MrgX1 activator counter-screen hit in parental HEK293 cells; shares compounds with MrgX1 antagonist; Fluo-4 calcium fluorescence (FDSS); active compounds read high; fluorescence ratio F(max-min)/F0 at 10 µM; 4,000 tested, 8.7% active; AID 624115;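 active = calcium fluorescence ratio at least three times the spread of buffer wells, meaning a non-specific response in parental cells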
Starred values were filed as active, the others as inactive; i = inactive; . = not tested or not shown.

SMILES | RGS4 inh | MrgX1 antagonist | RGS4 act | MrgX1 agonist | MrgX1 allo act | MrgX1 ag confirm | HEK293 Ca flux | HEK293 Ca counter | HEK293 Ca cntr2
Cc1ccc(N(Cc2cc3ccc(C)cc3[nH]c2=O)C(=O)c2cccs2)cc1 | i | i | i | i | i | . | . | . | .
O=C(CCN1CCC(c2ccccc2)C1)c1cccs1 (stereo unspecified) | i | i | i | 43.7* | i | 140.1%* | i | i | i
CCc1cccc(NC(=O)CCc2nc(-c3cccs3)no2)c1 | i | i | i | i | i | . | . | . | .
Cc1ccccc1N(C)S(=O)(=O)c1nnc(NC(=O)c2ccco2)s1 | i | i | i | i | i | . | . | . | .
CN(C(=O)COC(=O)c1ccccc1OCc1ccc(Cl)cc1)c1c(N)n(Cc2ccccc2)c(=O)[nH]c1=O | i | i | i | i | i | . | . | . | .
CC(C)OCCCNC(=O)C1CCN(S(=O)(=O)c2ccc3nc4c(c(C(=O)O)c3c2)CCCCC4)CC1 | i | i | i | i | i | . | . | . | .
COc1ccc(C2C(C#N)=C(N)Oc3cccc(O)c32)cc1 (stereo unspecified) | i | i | i | 28.4* | i | i | i | i | i
C(=N\Nc1nc(N2CCCCC2)nc(N2CCCCC2)n1)/c1c[nH]c2ccccc12 | i | i | i | i | i | . | . | . | .
CCS(=O)(=O)c1nnnn1-c1ccccc1S(C)(=O)=O | i | i | i | 27* | i | 104.8%* | i | i | i
Nc1c(C(=O)c2ccccc2)sc2nsc(SCCN3CCCC3)c12 | i | i | i | i | i | . | . | . | .
Nc1nc2ccccc2n1CCOc1ccc(Br)cc1 | i | i | i | i | i | . | . | . | .
COc1cc(/C=C2\SC(=Nc3ccccc3)NC2=O)cc(Cl)c1O | i | i | i | 83.6* | i | i | 0.388* | i | 139*
COC(=O)c1c(C)[nH]c(C(=O)OCC(=O)N(CC(C)C)c2c(N)n(Cc3ccccc3)c(=O)[nH]c2=O)c1C | i | i | i | i | i | . | . | . | .
COC(=O)c1ccc(Cl)cc1N(Cc1c(F)cccc1Cl)S(C)(=O)=O | i | i | i | 71.3* | i | 290.0%* | i | i | 60.8*
CC(C)N1CCc2c(sc(NC(=O)c3ccc(C(=O)c4ccccc4)cc3)c2C(N)=O)C1 | i | i | i | 35.5* | i | i | i | i | i
COC(=O)Cc1nc(NC(=O)c2cccs2)sc1C | i | i | i | 28.1* | i | 149.5%* | i | i | i
CC1Cc2ccccc2N1C(=O)c1nn(C)cc1Br (stereo unspecified) | i | i | i | i | i | . | . | . | .
Cc1nn(CC(=O)N2CCC(C)CC2)c(=O)c2nn(-c3ccccc3)c(C)c12 | i | i | i | i | i | . | . | . | .
Cc1cc(C)nc(/N=C(\N)Nc2ccc(C(C)C)cc2)n1 | i | i | i | 32.5* | i | 118.8%* | i | i | i
Cc1ccc(C(=O)NNC(=S)NC(=O)c2ccc(Cl)cc2)cc1 | i | i | i | 132* | i | 746.6%* | i | i | 138*
CCC1CCCCN1S(=O)(=O)c1ccc(-n2cnnn2)c(C)c1 (stereo unspecified) | i | i | i | i | i | . | . | . | .
CC1(c2ccc(OC(F)F)cc2)NC(=O)N(CC(=O)c2ccc3c(c2)OCO3)C1=O (stereo unspecified) | i | i | i | 35* | i | 175.6%* | i | i | 54.6*
COc1cccc(-n2c(SCC(=O)NCC3CCCO3)nc3c([nH]c4ccccc43)c2=O)c1 (stereo unspecified) | i | i | i | 30* | i | 99.1%* | i | i | i
CSc1ccc(CN(C)C(=O)CNC(=O)c2sc3ccccc3c2Cl)cc1 | i | i | i | i | i | . | . | . | .
O=C1/C(=C/c2ccccc2)Nc2ccccc21 | i | i | i | 128* | i | i | 0.409* | i | 224*
SMILES | RGS4 inh | MrgX1 antagonist | RGS4 act | MrgX1 agonist | MrgX1 allo act | MrgX1 ag confirm | HEK293 Ca flux | HEK293 Ca counter | HEK293 Ca cntr2
CCc1nc(N)nc(N)c1-c1ccc(Cl)cc1 | i | i | i | 28.4* | i | i | i | i | i
CCOc1ccccc1N(CC(=O)N1CCOCC1)S(=O)(=O)c1ccccc1 | i | i | i | 138* | i | 540.9%* | i | i | 103*
CC(C)N1CCc2c(sc(NC(=O)Cc3ccccc3)c2C(N)=O)C1 | i | i | i | i | i | . | . | . | .
CCNc1ccc(C2(O)C(=O)c3ccccc3C2=O)cc1 | i | i | i | i | i | . | . | . | .
OC(C#CCN1CCCCCC1)(c1ccccc1)c1cccnc1 (stereo unspecified) | i | i | i | i | i | . | . | . | .
O=C(Nc1ccc(F)c(Cl)c1)Nn1cnnc1 | i | i | i | i | i | . | . | . | .
O=S(=O)(NCC1(N2CCOCC2)CCCCC1)c1ccc(Cl)cc1C(F)(F)F | i | i | i | 87.6* | i | 261.2%* | i | i | i
CC(=O)Nc1ccc(NC(=O)CSc2nnc(-c3cccs3)n2N)cc1 | i | i | i | i | i | . | . | . | .
O=C(Nc1nnc(-c2ccccc2)o1)c1cc(Cl)sc1Cl | i | i | i | 43.1* | i | 442.3%* | i | i | 88.1*
O=C(CC(=O)c1c(F)cccc1Cl)c1ccccc1O | i | i | i | 52.9* | i | 325.6%* | i | i | 72.9*
CC(C)[C@H](NC(=O)C1CC(=O)N(c2ccc3c(c2)OCO3)C1)C(=O)NC1CCCC1 (stereo partly specified) | i | i | i | i | i | . | . | . | .
CC1=NN(c2ccc([N+](=O)[O-])cc2)C(c2ccccc2)C1 (stereo unspecified) | i | i | i | i | i | . | . | . | .
Cc1sc2nc(C3CC3)nc(N3CCN(C(=O)c4ccc(Cl)cc4)CC3)c2c1C | i | i | i | i | i | . | . | . | .
CC1CCc2sc(NC(=O)C3CC(Cl)=CCC3C(=O)O)c(C#N)c2C1 (stereo unspecified) | i | i | i | 28.5* | i | i | i | i | i
Nc1nc2ccccc2cc1-c1cccs1 | i | i | i | 44.9* | i | 196.3%* | i | i | i

Screens: PubChem BioAssay, Johns Hopkins Ion Channel Center
